An excerpt weighted towards active compounds, which were near 1.9% of everything screened.
CHRM5 agonist = human M5 muscarinic receptor agonists, primary screen, CHO-K1 cells, Fluo-8 calcium fluorescence; activation, % at 3 µM; CHO-K1 hM5 cells; 0% DMSO wells, 100% maximal acetylcholine response; hit rate 0.19% among 360,000;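 active = activation above the run's mean over test compounds plus 3 SD, cut at about 23% in these data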;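 also: signal is peak over basal fluorescence ratio across the kinetic read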
Target sequence (P08912 whole entry, looked up): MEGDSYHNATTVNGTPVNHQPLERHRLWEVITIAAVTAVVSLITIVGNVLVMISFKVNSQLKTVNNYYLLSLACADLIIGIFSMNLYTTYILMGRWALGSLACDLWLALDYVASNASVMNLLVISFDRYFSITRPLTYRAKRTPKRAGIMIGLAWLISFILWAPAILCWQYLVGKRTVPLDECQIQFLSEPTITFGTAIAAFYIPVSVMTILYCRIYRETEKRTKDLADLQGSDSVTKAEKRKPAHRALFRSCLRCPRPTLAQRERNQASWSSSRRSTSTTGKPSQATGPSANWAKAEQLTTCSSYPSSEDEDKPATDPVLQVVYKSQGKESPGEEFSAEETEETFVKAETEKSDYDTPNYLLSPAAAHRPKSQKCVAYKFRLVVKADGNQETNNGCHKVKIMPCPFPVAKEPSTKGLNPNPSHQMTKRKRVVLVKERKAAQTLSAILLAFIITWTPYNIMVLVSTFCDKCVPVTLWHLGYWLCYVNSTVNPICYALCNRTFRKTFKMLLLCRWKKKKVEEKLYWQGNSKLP
M5 antag = human M5 muscarinic receptor antagonists, primary screen, CHO cells, Fluo-8 calcium fluorescence; hit rate 0.59% among 360,000; Muscarinic acetylcholine receptor M5 (Homo sapiens), P08912; inhibition, % at 3 µM; CHO-hM5 cells, ACh EC80;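 active = inhibition above a per-plate cutoff, the mean of that plate's test compounds plus 3 SD, cut at about 27% in these data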;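 also: 0% = acetylcholine EC80 with DMSO and 100% = DMSO without agonist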
M5 PAM = human M5 muscarinic receptor positive allosteric modulators, primary screen, CHO-K1 cells, Fluo-8 calcium fluorescence. Muscarinic acetylcholine receptor M5 (Homo sapiens), P08912. CHO-K1 hM5, ACh EC20 PAM; 0% = ACh EC20, 100% = ACh EC100. activation, % at 3 µM. hit rate 0.3% among 360,000;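 active = activation above the run cutoff, the mean activation of all test compounds plus 3 SD, cut at about 18% in these data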
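system = human M5 receptor in CHO-K1 cells | reagent = EC20 acetylcholine as agonist stimulus | compound dosing = single-point, 3 µM nominal | incubation = Fluo-8 loading 80 min at 37 °C plus 30 min room temperature | detection = Fluo-8 calcium dye fluorescence, kinetic read | benchmarks = low control EC20 acetylcholine (0%), high control EC100 acetylcholine (100%)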
M4 ag = human M4 muscarinic receptor agonists, primary screen, CHO-K1 cells, Fluo-8 calcium fluorescence. Muscarinic acetylcholine receptor M4 (Homo sapiens), P08173. CHO-K1 hM4/Gqi5; vehicle 0%, full acetylcholine response 100%. activation, % at 3 µM. hit rate 0.14% among 360,000. AID 624127, 2012;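 active = activation above the run mean over all test wells plus 3 SD, cut at about 32% in these data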;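 also: peak over basal fluorescence ratio per well then scaled between controls; 0% = DMSO wells and 100% = acetylcholine at EC100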
CHRM4 antagonist = human M4 muscarinic receptor antagonists, primary screen, CHO cells, Fluo-8 calcium fluorescence. Muscarinic acetylcholine receptor M4 (Homo sapiens), P08173. CHO-hM4 cells, ACh EC80. inhibition, % at 3 µM. hit rate 0.73% among 360,000. AID 624125, 2012;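 active = inhibition above its plate's cutoff, the mean inhibition of sample wells plus 3 SD, cut at about 27% in these data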;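 also: 0% = acetylcholine EC80 with DMSO and 100% = DMSO without agonist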
M4 PAM = human M4 muscarinic receptor positive allosteric modulators, primary screen, CHO-K1 cells, Fluo-8 calcium fluorescence. Muscarinic acetylcholine receptor M4 (Homo sapiens), P08173. CHO-K1 hM4/Gqi5, ACh EC20; 0% = ACh EC20, 100% = maximal ACh. activation, % at 3 µM. hit rate 0.4% among 360,000. AID 624126, 2012;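 active = activation above its plate's cutoff, the mean activation of sample wells plus 3 SD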
* marks the source's active call; other numbers are inactive results.

SMILES	CHRM5 agonist	M5 antag	M5 PAM	M4 ag	CHRM4 antagonist	M4 PAM
COc1ccc(-c2cc(C(=O)N3CCN(c4ccccc4O)CC3)c3ccccc3n2)cc1OC	-2.8	27.5*	-15.1	15.1	18.9	-7.9
CC1(NC(=O)C2CCCCC2)CCS(=O)(=O)C1 (centres undefined)	2.3	12.8	-15.5	19.0	11.6	-14.8
Cc1cc(C(=O)CSc2nc(N)cc(=O)[nH]2)c(C)n1CC1CCCO1 (centres undefined)	-0.1	23.3	-2.0	0.6	6.3	-2.5
O=C(NCc1ccncc1)C(=O)NCC1OCCN1S(=O)(=O)c1ccc(F)cc1 (centres undefined)	-0.9	-1.1	-6.9	1.9	4.5	11.6
CCCCNc1c(-c2ccc(OC)c(SC(C)CC)c2)nc2cnccn12 (centres undefined)	-6.4	20.6	-21.4	4.9	-1.2	-3.2
Cc1cc(OCC(=O)N2CCC(C(=O)O)CC2)c2c(C)cc(=O)oc2c1	3.4	-2.2	5.0	2.2	-6.5	3.3
CCOC(=O)N1CCC(N2CCN(CCC(C)C)C(CCO)C2)CC1 (centres undefined)	-9.7	-2.9	-2.6	0.8	62.8*	-16.9
NCCc1nc(-c2ccccc2)cs1	-8.6	-1.5	6.0	1.5	-8.3	-0.8
O=C(O)CCC(=O)NNC(=O)COc1cccc(Cl)c1	0.3	12.8	21.0*	0.5	4.9	6.0
COc1ccccc1NC(=O)CN1CC(=O)Nc2ccccc21	-0.8	7.9	-8.3	1.8	0.1	-0.8
COc1ccc(Cl)cc1N1CC(c2nc3ccccc3[nH]2)CC1=O (centres undefined)	2.5	-0.8	-3.2	7.3	-8.0	2.2
Cc1cc(SCCC(=O)O)nc2c(C)cccc12	-10.6	-2.9	33.1*	0.7	-9.5	3.0
NS(=O)(=O)c1cccc(NC(=O)c2ccccc2NS(=O)(=O)c2ccc(F)cc2)c1	-2.3	-0.3	1.9	-0.6	-2.9	1.0
Cc1c(OCc2ccccc2)c(=O)ccn1Cc1ccc(Cl)cc1	-3.6	1.1	-7.6	0.0	-0.1	3.7
O=C(N/N=C/c1cccc2ccccc12)C(=O)N1CCCC1	0.9	-0.3	18.2*	-1.8	-12.5	-7.5
O=C(CN1CCN(c2ccc([N+](=O)[O-])cc2)CC1)c1ccccc1	-2.8	9.2	-3.9	2.3	29.0*	-16.1
C=C1C(=O)c2sccc2C(c2ccc(OC)c(OC)c2)C1COC(C)=O (centres undefined)	8.2	9.4	8.5	3.6	30.2*	-1.4
CCCCCCCCCCCCCCCC[n+]1ccc(/C=N/O)cc1	-7.1	27.5*	-17.2	0.6	13.7	-12.5
Cc1ccc(Cl)cc1-c1cc(C(=O)N2CCN(c3ccncc3)CC2)[nH]n1	-3.4	-0.8	-3.3	2.2	-19.9	0.3
COc1ccc(-c2cc(C(=O)N3CCN(c4ccccc4)CC3)c3ccccc3n2)cc1	-0.2	17.7	-15.6	10.8	1.2	-8.4
NC(=O)c1nsc(C(=O)N(c2ccccc2)C(C(=O)NCc2ccc(F)cc2)c2ccc(O)cc2)c1N (centres undefined)	3.5	13.9	-9.0	30.7	30.6*	-17.6
Cc1ccc(NC(=O)CCCCCN2C(=O)[C@@H]3Cc4ccccc4CN3C2=O)c(C)c1	-1.9	1.9	-1.6	2.1	-5.8	2.6
CCOc1ccc(CNc2nc3ccccc3n2C)cc1	-1.9	-12.1	21.3*	2.5	-14.2	0.5
COc1cccc(N2CCN(C(=O)c3cccn4c(=O)c5c(C)c(C)sc5nc34)CC2)c1	7.6	-14.6	18.6*	2.0	2.4	3.0
CCCC1N2CC3([N+](=O)[O-])CN1CC([N+](=O)[O-])(C2)C3(C)C (centres undefined)	0.7	6.2	0.3	0.9	-0.6	20.4*
SMILES	CHRM5 agonist	M5 antag	M5 PAM	M4 ag	CHRM4 antagonist	M4 PAM
COc1cc2cc(C(c3nnnn3C3CCCC3)N(C)C3CCCCC3)c(=O)[nH]c2cc1OC (centres undefined)	-2.2	-1.2	-2.6	2.0	-7.7	3.7
COc1cc(C(=O)Nc2scc(-c3ccccc3)c2C(=O)O)cc(OC)c1OC	-0.5	3.8	1.1	2.7	-0.1	1.3
Cc1ccc(S(=O)(=O)N2CCN(C)CC2c2ccccc2)cc1 (centres undefined)	3.7	4.0	-3.2	-1.0	2.1	0.0
COc1ccc(N2CCN(C(=O)C(=O)c3cc(OC)c(OC)c(OC)c3)CC2)cc1	0.9	12.9	-7.2	4.5	-14.0	0.7
CCCCS(=O)(=O)/C=C\C1C2C=CC(C2)C1S(=O)(=O)CCCC (centres undefined)	-2.4	-1.9	0.9	0.4	0.3	10.2
CCOc1ccc(Cc2n[nH]c(=S)n2Cc2ccccc2)cc1	-7.0	2.9	-1.3	-0.4	-10.8	0.5
Cc1nn(CC(=O)NC2CCS(=O)(=O)C2)c(C)c1[N+](=O)[O-] (centres undefined)	-1.0	6.1	8.9	2.7	-1.2	16.9
CCOC(=O)C1CCCN(C(=S)Nc2ccc(F)cc2)C1 (centres undefined)	23.0	-2.8	-11.7	7.0	-3.0	2.4
Cc1cc(C)c(C#N)c(SCc2ccccc2[N+](=O)[O-])n1	-5.2	9.2	-5.9	-1.1	3.9	0.7
COc1ccc(-n2nnnc2C(c2cc3ccccc3o2)N2CCN(C/C=C/c3ccccc3)CC2)cc1 (centres undefined)	-5.5	36.4*	-22.4	1.1	7.1	-12.3
O=c1[nH]c(CN2CCN(S(=O)(=O)c3cccs3)CC2)nc2c(Br)cc(Br)cc12	3.0	6.3	-1.2	0.8	2.6	7.7
CN(C)CCNc1nc(-c2ccccc2F)c2sccc2n1	-8.9	40.1*	-34.0	1.7	21.1	-10.9
COc1ccc(CN2CCCC(C(=O)c3ccc4c(c3)OCO4)C2)c(F)c1 (centres undefined)	-10.0	-2.5	-13.7	4.0	61.4*	-14.3
COc1cc(C(=O)NCCCNc2ccc([N+](=O)[O-])cc2)cc(OC)c1OC	2.5	0.6	-8.5	5.1	4.0	-4.9
O=C(NC1CCCN(c2ccc(C(F)(F)F)cn2)C1)c1ccnc(Cl)c1 (centres undefined)	-2.1	-4.0	3.5	4.2	5.0	19.8*
CC(Oc1ccccc1)C(=O)Nc1ccc(C(N)=O)cc1 (centres undefined)	1.7	2.6	-3.1	3.8	3.7	9.4
COc1cccc2cc(/C(C)=N/Nc3nc(-c4cc(C)ccc4C)cs3)c(=O)oc12	-1.7	1.8	-0.1	0.6	4.4	12.2

Screening results: PubChem, The Scripps Research Institute Molecular Screening Center
